The values that follow come from PubChem BioAssay AID504390 (Broad Institute, 2011).

The source made the active and inactive calls.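 The calls were made as follows: active = signal-lowering compounds whose fitted half-maximal concentration is at most ten times the top tested dose; inconclusive = flat fit at 30 to 70% inhibition, or poor fit; inactive = the rest.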

Experiment [1] is described as follows: yeast GRE-lacZ reporter Hsp90 inhibition – S. cerevisiae, luminescence, dry powder, set 2, dose response (AID 504390). Conditions: S. cerevisiae GRE-lacZ reporter, Hsp90 function, luminescence; at 26 µM (top of the series). The procedure, abridged: (§1)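 Material: Saccharomyces yeast reporter strain, glucocorticoid response element driving β-galactosidase | Buffer or medium: SD-ADE yeast medium | Probe or stimulus: DOC steroid, 20 µM stock | Dosing: Compounds delivered by pin transfer | Times: 75 min treatment at 30 °C with agitation | Technique: β-galactosidase luminescence after 25 min development at 30 °C | Benchmarks: Radicicol 5 µM as positive control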

The test system of experiment [2] is S. cerevisiae GRE-lacZ reporter, Hsp90 function, luminescence. Described as above. The procedure, abridged: as §1

As for `COC(=O)Cn1nc(C2CC2)c2ccccc21`, in experiment [1], the activity change, negative = inhibition is -20.4% (inactive).

Broadly, the AC50 is the concentration at which the activity in the assay is half-maximal. For `COC(=O)Cn1nc(C(C)(C)C)c2ccccc21`, the AC50 in experiment [2] is 20.7 µM.

As for `O=C(Cn1c2ccccc2c2nc3n(c(=O)c21)CCS3)N1CC=CC1`, in experiment [1], the activity change, negative = inhibition was 20.7% (inactive).

With `COC(=O)Cn1nc(-c2cccc(OC)c2)c2ccccc21`, in experiment [2], the AC50 is 4.18 µM.

As for `COC(=O)Cn1nc(C2CCCCC2)c2ccccc21`, the AC50 in experiment [2] was 3.56 µM.

On to `O=C(Cn1c2ccccc2c2nc3n(c(=O)c21)CCS3)N1CCCC1`, for which the activity change, negative = inhibition in experiment [1] is -14.7% (inactive).

Turning to `COC(=O)Cn1nc(-c2cccc(C)c2)c2ccccc21`, in experiment [2], the half-maximal activity concentration (AC50) is 3.59 µM.

For `O=C(Cn1c2ccccc2c2nc3n(c(=O)c21)CCS3)N1CCC(F)(F)C1`, the activity change, negative = inhibition in experiment [1] is 29.5% (inactive).

For the compound `CN1CCN(C(=O)Cn2c3ccccc3c3nc4n(c(=O)c32)CCS4)CC1`, in experiment [1], the activity change, negative = inhibition is 52.6% (inactive).

As to `O=C(O)Cn1c2ccccc2c2nc3n(c(=O)c21)CCS3`, the activity change, negative = inhibition in experiment [1] is 10.8% (inactive).

Take `O=C(Cn1c2ccc(F)cc2c2nc3n(c(=O)c21)CCS3)N1CCCC1`: the activity change, negative = inhibition in experiment [1] was 39.4% (inactive).

For `COC(=O)Cn1nc(-c2ccccc2)c2cccnc21`, the AC50 in experiment [2] is 25.8 µM.

Consider `O=C(Cn1c2ccccc2c2nc3n(c(=O)c21)CCS3)N1CCCCC1`, for which, in experiment [2], the AC50 was 26.1 µM.

Turning to `c1ccc(-c2nn(Cc3nnco3)c3ccccc23)cc1`, the activity change, negative = inhibition in experiment [1] is -30.7% (inactive).

Take `CC1(O)CN(C(=O)Cn2c3ccccc3c3nc4n(c(=O)c32)CCS4)C1`: in experiment [1], the activity change, negative = inhibition is 25.6% (inactive).

For `CCc1nn(CC(=O)OC)c2ccccc12`, the activity change, negative = inhibition in experiment [1] was 35.3% (inactive).

`COC(=O)n1nc(-c2ccccc2)c2ccccc21`: in experiment [1], the activity change, negative = inhibition was 10.4% (inactive).

Turning to `O=C(Cn1c2ccccc2c2nc3n(c(=O)c21)CCS3)N1CCC(F)(F)CC1`, the activity change, negative = inhibition in experiment [1] is 4.34% (inactive).
